Test results from ChEMBL document CHEMBL5329156, “Discovery and development of novel substituted monohydrazides as potent antifungal agents” (RSC Med Chem, 2023).
In brackets after ≈: the same amount, converted by molar mass. Activity calls are given as the source filed them. The rule behind the calls is not given here.

Key:
Nakaseomyces glabratus [1] = assay: Antifungal activity against Candida glabrata ATCC 2001 assessed as fungal growth inhibition by double dilution method; assay type: functional
Summary of the method: (§1)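 Broth microdilution after CLSI M27-A3/M38-A2 with minor changes. Single colony grown overnight in YPD at 35 °C, 200 rpm. Compound final range 0.06-31.3 µg/mL; incubated 48 h at 35 °C.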

Candida albicans [2] = assay: Antifungal activity against Candida albicans ATCC 64124 assessed as fungal growth inhibition by double dilution method; assay type: functional
Summary of the method: (§2)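 Broth microdilution after CLSI M27-A3/M38-A2 with minor modifications. A single colony was grown overnight in YPD at 35 °C with shaking at 200 rpm. Cells were mixed 1:1 with compound (final 0.06-31.3 µg/mL, from DMSO stocks) and incubated 48 h at 35 °C.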

Candida albicans [3] = assay: Antifungal activity against Candida albicans ATCC 10231 assessed as fungal growth inhibition by time kill studies; assay type: functional, organism-based
Summary of the method: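 Overnight YPD culture (35 °C, 200 rpm) diluted in RPMI 1640 to ~1×10⁵ CFU/mL. […] Samples at 0, 3, 6, 9, 12, 18 and 24 h were 10-fold diluted and plated on PDA; colonies counted after 48 h at 35 °C. Run in duplicate.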

[Candida] auris [4] = Antifungal activity against Candida auris AR Bank # 381 assessed as fungal growth inhibition by double dilution method; assay type: functional; conditions: Candidozyma auris; summary of the method: as §1
[Candida] haemuloni [5] = Antifungal activity against Candida haemulonii AR Bank # 393 assessed as fungal growth inhibition by double dilution method; assay type: functional; conditions: Candidozyma haemuli; summary of the method: as §1
HepG2 = assay: Cytotoxicity against human HepG2 cells assessed as reduction in cell viability upto 31.3 microg/ml; assay type: toxicity, cell-based; conditions: dose < 31.3 µg/ml
Summary of the method: (§3)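 Cells in DMEM with 10% FBS and 1% Pen/Strep, seeded at 10,000 cells/well and held overnight at 37 °C, 5% CO2. Compounds added at final 31.3-0.12 µg/mL (0.05% DMSO vehicle) for 24 h. Resazurin then added for 6 h; fluorescence read at ex 560/em 590. Triton X-100 1% as positive control; values normalized to vehicle. Run in quadruplicate.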

Clavispora lusitaniae = assay: Antifungal activity against Clavispora lusitaniae AR Bank # 398 assessed as fungal growth inhibition by double dilution method; assay type: functional; summary of the method: as §1
Nakaseomyces glabratus [6] = assay: Antifungal activity against Candida glabrata ATCC 22019 assessed as fungal growth inhibition by double dilution method; assay type: functional; summary of the method: as §1
Aspergillus flavus = assay: Antifungal activity against Aspergillus flavus ATCC MYA-3631 assessed as fungal growth inhibition by double dilution method; assay type: functional
[Candida] auris [7] = Antifungal activity against Candida auris AR Bank # 382 assessed as fungal growth inhibition by double dilution method; assay type: functional; conditions: Candidozyma auris; summary of the method: as §1
[Candida] auris [8] = Antifungal activity against Candida auris AR Bank # 384 assessed as fungal growth inhibition by double dilution method; assay type: functional; conditions: Candidozyma auris; summary of the method: as §1
[Candida] auris [9] = Antifungal activity against Candida auris AR Bank # 386 assessed as fungal growth inhibition by double dilution method; assay type: functional; conditions: Candidozyma auris; summary of the method: as §1
Candida duobushaemulonii [10] = assay: Antifungal activity against Candida duobushaemulonii AR Bank # 392 assessed as fungal growth inhibition by double dilution method; assay type: functional; conditions: Candidozyma duobushaemuli; summary of the method: as §1
Saccharomyces cerevisiae [11] = assay: Antifungal activity against Saccharomyces cerevisiae AR Bank # 399 assessed as fungal growth inhibition by double dilution method; assay type: functional; summary of the method: as §1
Aspergillus terreus = assay: Antifungal activity against Aspergillus terreus ATCC MYA-3633 assessed as fungal growth inhibition by double dilution method; assay type: functional
[Candida] auris [12] = Antifungal activity against Candida auris AR Bank # 0390 assessed as fungal growth inhibition by double dilution method; assay type: functional; conditions: Candidozyma auris; summary of the method: as §1
Candida albicans [13] = assay: Antibiofilm activity against Candida albicans ATCC 10231 assessed as reduction in preformed biofilm production by biofilm formation assay; assay type: functional, organism-based
Summary of the method: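 After PBS washes, XTT 0.5 mg/mL with 1 µM menadione added, 3 h at 37 °C in the dark; absorbance read at 450 nm.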

Aspergillus fumigatus [14] = assay: Antifungal activity against Aspergillus fumigatus NRRL 6113 assessed as fungal growth inhibition by double dilution method; assay type: functional
Candida albicans [15] = assay: Antifungal activity against itraconazole/fluconazole resistant Candida albicans ATCC MYA-1237 assessed as fungal growth inhibition by double dilution method; assay type: functional; summary of the method: as §2
Candida duobushaemulonii [16] = assay: Antifungal activity against Candida duobushaemulonii AR Bank # 391 assessed as fungal growth inhibition by double dilution method; assay type: functional; conditions: Candidozyma duobushaemuli; summary of the method: as §1
[Candida] auris [17] = Antifungal activity against Candida auris AR Bank # 383 assessed as fungal growth inhibition by double dilution method; assay type: functional; conditions: Candidozyma auris; summary of the method: as §1
[Candida] auris [18] = Antifungal activity against Candida auris AR Bank # 388 assessed as fungal growth inhibition by double dilution method; assay type: functional; conditions: Candidozyma auris; summary of the method: as §1
Candida albicans [19] = assay: Antifungal activity against itraconazole/fluconazole susceptible Candida albicans ATCC MYA-2876 assessed as fungal growth inhibition by double dilution method; assay type: functional; summary of the method: as §2
[Candida] auris [20] = Antifungal activity against Candida auris AR Bank # 387 assessed as fungal growth inhibition by double dilution method; assay type: functional; conditions: Candidozyma auris; summary of the method: as §1
Pichia kudriavzevii [21] = assay: Antifungal activity against Pichia kudriavzevii AR Bank # 397 assessed as fungal growth inhibition by double dilution method; assay type: functional; summary of the method: as §1
[Candida] auris [22] = Antifungal activity against Candida auris AR Bank # 390 assessed as fungal growth inhibition by double dilution method; assay type: functional; conditions: Candidozyma auris; summary of the method: as §1
Aspergillus fumigatus [23] = assay: Antifungal activity against Aspergillus fumigatus NRRL 163 assessed as fungal growth inhibition by double dilution method; assay type: functional
HEK293 = assay: Cytotoxicity against human HEK-293 cells assessed as reduction in cell viability at 31.3 microg/ml; assay type: toxicity, cell-based; conditions: dose 31.3 µg/ml; summary of the method: as §3
Candida albicans [24] = assay: Antifungal activity against itraconazole/fluconazole resistant Candida albicans ATCC 90819 assessed as fungal growth inhibition by double dilution method; assay type: functional; summary of the method: as §2
Aspergillus fumigatus [25] = assay: Antifungal activity against Aspergillus fumigatus NRRL 5109 assessed as fungal growth inhibition by double dilution method; assay type: functional
Aspergillus nidulans = assay: Antifungal activity against Aspergillus nidulans ATCC 38163 assessed as fungal growth inhibition by double dilution method; assay type: functional
J774.A1 = assay: Cytotoxicity against J774A.1 cells assessed as reduction in cell viability at 31.3 microg/ml; assay type: toxicity, cell-based; conditions: mouse, dose 31.3 µg/ml; summary of the method: as §3
Kodamaea ohmeri = assay: Antifungal activity against Kodamaea ohmeri AR Bank # 396 assessed as fungal growth inhibition by double dilution method; assay type: functional; summary of the method: as §1
Candida albicans [26] = assay: Antifungal activity against Candida albicans ATCC 10231 assessed as fungal growth inhibition by double dilution method; assay type: functional; summary of the method: as §1
[Candida] auris [27] = Antifungal activity against Candida auris AR Bank # 0384 assessed as fungal growth inhibition by double dilution method; assay type: functional; conditions: Candidozyma auris; summary of the method: as §1
Candida albicans [28] = assay: Antifungal activity against itraconazole/fluconazole resistant Candida albicans ATCC MYA-1003 assessed as fungal growth inhibition by double dilution method; assay type: functional; summary of the method: as §2
[Candida] auris [29] = Antifungal activity against Candida auris AR Bank # 385 assessed as fungal growth inhibition by double dilution method; assay type: functional; conditions: Candidozyma auris; summary of the method: as §1
Candida albicans [30] = assay: Antibiofilm activity against Candida albicans ATCC 10231 assessed as reduction in biofilm production at 1.96 to 3.9 microg/ml by biofilm formation assay; assay type: functional, organism-based; conditions: dose 1.96-3.9 µg/ml
Candida albicans [31] = assay: Antifungal activity against itraconazole/fluconazole susceptible Candida albicans ATCC MYA-2310 assessed as fungal growth inhibition by double dilution method; assay type: functional; summary of the method: as §2
Saccharomyces cerevisiae [32] = assay: Antifungal activity against Saccharomyces cerevisiae AR Bank # 400 assessed as fungal growth inhibition by double dilution method; assay type: functional; summary of the method: as §1
[Candida] auris [33] = Antifungal activity against Candida auris AR Bank # 389 assessed as fungal growth inhibition by double dilution method; assay type: functional; conditions: Candidozyma auris; summary of the method: as §1
Candida duobushaemulonii [34] = assay: Antifungal activity against Candida duobushaemulonii AR Bank # 394 assessed as fungal growth inhibition by double dilution method; assay type: functional; conditions: Candidozyma duobushaemuli; summary of the method: as §1
[Candida] haemuloni [35] = Antifungal activity against Candida haemulonii AR Bank # 395 assessed as fungal growth inhibition by double dilution method; assay type: functional; conditions: Candidozyma haemuli; summary of the method: as §1
Pichia kudriavzevii [36] = assay: Antifungal activity against Pichia kudriavzevii ATCC 6258 assessed as fungal growth inhibition by double dilution method; assay type: functional; summary of the method: as §1
Cryptococcus neoformans = assay: Antifungal activity against Cryptococcus neoformans ATCC MYA-895 assessed as fungal growth inhibition by double dilution method; assay type: functional; summary of the method: as §1

O=C(NNc1cccc(Cl)c1)c1ccccn1
MIC (Nakaseomyces glabratus [1]): 1.95 µg/mL (≈ 7.87 µM) | MIC (Candida albicans [2]): 0.98 µg/mL (≈ 3.96 µM) | Activity (Candida albicans [3]): Dose-Dependent Effect | MIC ([Candida] auris [4]): 0.98 µg/mL (≈ 3.96 µM) | MIC ([Candida] haemuloni [5]): 0.12 µg/mL (≈ 0.484 µM) | Activity (HepG2): Non-Toxic | MIC (Clavispora lusitaniae): 0.98 µg/mL (≈ 3.96 µM) | MIC (Nakaseomyces glabratus [6]): 1.95 µg/mL (≈ 7.87 µM) | MIC (Aspergillus flavus): > 31.3 µg/mL | MIC ([Candida] auris [7]): 0.49 µg/mL (≈ 1.98 µM) | MIC ([Candida] auris [8]): 0.98 µg/mL (≈ 3.96 µM) | MIC ([Candida] auris [9]): 0.24 µg/mL (≈ 0.969 µM) | MIC (Candida duobushaemulonii [10]): 0.24 µg/mL (≈ 0.969 µM) | MIC (Saccharomyces cerevisiae [11]): 0.98 µg/mL (≈ 3.96 µM) | MIC (Aspergillus terreus): 0.98 µg/mL (≈ 3.96 µM) | MIC ([Candida] auris [12]): 0.98 µg/mL (≈ 3.96 µM) | Activity (Candida albicans [13]): inactive | MIC (Aspergillus fumigatus [14]): > 31.3 µg/mL | MIC (Candida albicans [15]): 0.98 µg/mL (≈ 3.96 µM) | MIC (Candida duobushaemulonii [16]): 0.24 µg/mL (≈ 0.969 µM) | MIC ([Candida] auris [17]): 0.49 µg/mL (≈ 1.98 µM) | MIC ([Candida] auris [18]): 0.49 µg/mL (≈ 1.98 µM) | MIC (Candida albicans [19]): 0.98 µg/mL (≈ 3.96 µM) | MIC ([Candida] auris [20]): 0.49 µg/mL (≈ 1.98 µM) | MIC (Pichia kudriavzevii [21]): 0.12 µg/mL (≈ 0.484 µM) | MIC ([Candida] auris [22]): 0.49 µg/mL (≈ 1.98 µM) | MIC (Aspergillus fumigatus [23]): > 31.3 µg/mL | Activity (HEK293): Non-Toxic | MIC (Candida albicans [24]): 0.49 µg/mL (≈ 1.98 µM) | MIC (Aspergillus fumigatus [25]): > 31.3 µg/mL | MIC (Aspergillus nidulans): 0.24 µg/mL (≈ 0.969 µM) | Activity (J774.A1): Non-Toxic | MIC (Kodamaea ohmeri): 0.12 µg/mL (≈ 0.484 µM) | MIC (Candida albicans [26]): 0.12 µg/mL (≈ 0.484 µM) | MIC ([Candida] auris [27]): 0.98 µg/mL (≈ 3.96 µM) | MIC (Candida albicans [28]): 0.49 µg/mL (≈ 1.98 µM) | MIC ([Candida] auris [29]): 0.49 µg/mL (≈ 1.98 µM) | Activity (Candida albicans [30]): Active | MIC (Candida albicans [31]): 0.98 µg/mL (≈ 3.96 µM) | MIC (Saccharomyces cerevisiae [32]): 0.98 µg/mL (≈ 3.96 µM) | MIC ([Candida] auris [33]): 0.49 µg/mL (≈ 1.98 µM) | MIC (Candida duobushaemulonii [34]): 12 µg/mL (≈ 48.4 µM) | MIC ([Candida] haemuloni [35]): ≤ 0.06 µg/mL | MIC (Pichia kudriavzevii [36]): 0.49 µg/mL (≈ 1.98 µM) | MIC (Cryptococcus neoformans): 0.12 µg/mL (≈ 0.484 µM)
